From PubChem BioAssay AID743338 (The Scripps Research Institute Molecular Screening Center, 2014)
Active and inactive are the calls of the source.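 Rule for the calls: active = IC50 at or below 10 µM; inactive = IC50 above 10 µM.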

biological target: Disintegrin and metalloproteinase domain-containing protein 10 (Homo sapiens) (UniProt O14672); test: ADAM10 protease inhibitors, potency curves – biochemical, QFRET peptide, fluorescence, ADAM10 exosite inhibitor project, late-stage follow-up (AID 743338); conditions: recombinant ADAM10, QFRET peptide cleavage
In short: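 evaluation = IC50 from four-parameter inhibition curve fit | test system = human ADAM10 | also added = DM2 quenched peptide substrate | dosing = 10 doses, 1:3 steps, up to 69.5 µM | times = Enzyme–compound preincubation 30 min at 25 °C, substrate reaction 3 h | benchmarks = 1 µM marimastat high, DMSO low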

Sequence of Disintegrin and metalloproteinase domain-containing protein 10 (Homo sapiens) (O14672 214-748 limits assumed): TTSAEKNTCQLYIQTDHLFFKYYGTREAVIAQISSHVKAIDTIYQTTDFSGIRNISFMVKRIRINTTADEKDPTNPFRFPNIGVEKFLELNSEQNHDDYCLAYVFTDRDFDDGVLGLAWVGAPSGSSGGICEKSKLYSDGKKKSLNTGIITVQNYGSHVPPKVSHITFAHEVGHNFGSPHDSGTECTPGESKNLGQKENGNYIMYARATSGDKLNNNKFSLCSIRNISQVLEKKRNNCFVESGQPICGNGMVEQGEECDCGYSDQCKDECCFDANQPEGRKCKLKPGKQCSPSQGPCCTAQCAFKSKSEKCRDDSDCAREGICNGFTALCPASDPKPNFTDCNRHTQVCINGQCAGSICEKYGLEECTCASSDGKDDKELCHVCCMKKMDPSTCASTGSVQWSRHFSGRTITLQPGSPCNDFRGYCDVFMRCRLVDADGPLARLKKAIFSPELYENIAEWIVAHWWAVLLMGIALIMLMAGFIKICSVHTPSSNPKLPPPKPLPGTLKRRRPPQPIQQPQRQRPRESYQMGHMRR

Row | IC50 | Compound
1 | > 69.5 µM (inactive) | CS(=O)(=O)N(CC(=O)Nc1ccccc1Sc1ccccc1)c1cccc(Br)c1
2 | inactive | C=C(C)COc1ccc(-c2[nH]ncc2Oc2ccc(OC)cc2)c(O)c1
3 | > 69.5 µM (inactive) | Cc1ccc(CC2(c3ccccc3)NC(=O)NC2=O)cc1 (stereo not drawn)
4 | 4.87 µM | Oc1cc2c(cc1C(c1ccc(Cl)c(Cl)c1)N1CCCC1)OCO2 (stereo not drawn)
5 | 6.5 µM | COc1cccc(C(=O)NNC(=O)C(=O)Nc2ccc(C)c(Cl)c2)c1
6 | > 69.5 µM (inactive) | COc1ccccc1NS(=O)(=O)c1cccc(NC(=O)Nc2ccc(Cl)cc2)c1
7 | inactive | O=C1NC(=O)C(Cc2ccc(Cl)cc2)(c2ccccc2)N1 (stereo not drawn)
8 | > 69.5 µM (inactive) | Cc1ccc(OCC(O)Cn2c3ccccc3c3ccccc32)cc1 (stereo not drawn)
9 | > 69.5 µM (inactive) | Cc1ccc(S(=O)(=O)Nc2ccc(Cl)cc2)cc1NC(=O)c1cc2c(s1)CCCC2
10 | > 69.5 µM (inactive) | O=C(Nc1ccc(OCC(F)(F)C(F)(F)F)c(C(F)(F)F)c1)c1ccc(F)cc1
11 | inactive | C=C(C)COc1ccc(-c2[nH]ncc2Oc2cccc(OC)c2)c(O)c1
12 | > 69.5 µM (inactive) | O=C(O)CCC(=O)c1c[nH]c2ccccc12
13 | > 69.5 µM (inactive) | O=C(Nc1ccc(OCC(F)(F)C(F)(F)F)c(C(F)(F)F)c1)c1ccc(Br)cc1
14 | > 69.5 µM (inactive) | O=C(CN(Cc1cccs1)S(=O)(=O)c1ccc(S(=O)(=O)NC2CCCCC2)cc1)Nc1ccccc1
15 | > 69.5 µM (inactive) | O=C(Nc1ccc(OCC(F)(F)C(F)F)c(C(F)(F)F)c1)c1ccc(Cl)cc1
16 | > 69.5 µM (inactive) | CCCCN(Cc1ccccc1)S(=O)(=O)c1cc(Br)cc2c1N(C(C)=O)C(C)C2 (stereo not drawn)
17 | > 69.5 µM (inactive) | COc1ccc2nc(SCC(=O)Nc3ccc(S(=O)(=O)N4CCCC4)cc3)c(C#N)cc2c1
18 | > 69.5 µM (inactive) | CCOc1ccc(NC(=O)CC2SC(=O)N(c3ccccc3)C2=O)cc1 (stereo not drawn)
19 | > 69.5 µM (inactive) | O=S(=O)(NCC(Nc1ccc(Cl)cc1)c1ccccc1)c1ccc(Cl)cc1 (stereo not drawn)
20 | > 69.5 µM (inactive) | Cc1csc(-c2cnn(-c3ccccc3)c2NC(=O)c2ccc(C(F)(F)F)cc2)n1
21 | inactive | C=C(C)COc1ccc(-c2n[nH]c(C)c2Oc2ccccc2OC)c(O)c1
22 | > 69.5 µM (inactive) | COc1ccc(-c2ccc(-c3noc(-c4cccc(OC)c4)n3)c(OC)n2)cc1
23 | > 69.5 µM (inactive) | O=S(=O)(NCC(Nc1ccc(Cl)cc1)c1ccccc1)c1ccccc1 (stereo not drawn)
